Assay results pooled from the literature.
Compare with care: the assays were run in different laboratories.

N.N.[Cl][Pt][Cl] — IC50 (A2780; cell growth or viability, MTT): 0.31 µM
COc1ccc(Nc2nn3c(-c4ccccc4)ccnc3c2C(=O)Nc2ccccc2)cc1 — viability (Caco-2; cell growth or viability, MTT; 25 µg/mL, 48 h, serum-free): 56.6%
Oc1c(Br)cc(Br)cc1-c1[nH]c(Br)c(Br)c1Br — MIC (Streptococcus pneumoniae; microbial growth; ATCC49619): 0.04 µM
C[C@@H]1CN2c3c(cc4c(N5C(=O)OC[C@@H]5C)noc4c3F)CC3(C(=O)NC(=O)NC3=O)[C@H]2[C@H](C)O1 — MIC (Klebsiella pneumoniae; microbial growth, broth dilution; ATCC10031): 0.25 µg/mL
O=c1ccc2nc3ccc(O)cc3oc-2c1 — MIC (Klebsiella pneumoniae; microbial growth; 24 h): > 32 µg/mL
COc1ccc(-c2c(-c3ccc(C#N)c(F)c3)nc(N3CCC(N)CC3)n(C)c2=O)cc1F — IC50 (TC-32; cell growth or viability, resazurin): 36 µM
Oc1c(Cl)cc(Cl)cc1-c1[nH]c(Cl)c(Cl)c1Cl — MIC (Streptococcus pneumoniae; microbial growth; ATCC49619): 0.13 µM
O=c1ccc2nc3ccc(OCc4ccc([N+](=O)[O-])o4)cc3oc-2c1 — MIC (Klebsiella pneumoniae; microbial growth; 24 h): > 32 µg/mL
Cc1c2ccncc2c(C)c2c1[nH]c1ccccc12 — GI50 (Caco-2; cell growth or viability, SRB; 72 h): 4.91 µM
